Bioassay records as filed in PubChem BioAssay.
TAG inh = inhibitors of triacylglycerol accumulation, primary screen, cell-based, uHTS, fluorescence, H9c2; H9c2 cells, Nile Red lipid (TAG) fluorescence; cells loaded with 200 µM oleic acid; inhibition, % at 12.5 µM; hit rate 0.66% among 230,000;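 active = pattern-corrected inhibition of lipid staining of at least 50% with the nuclear-stain viability signal not falling by more than 50%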;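 note: 0% = DMSO wells and 100% = triacsin C control wells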
GalR3 antagonist = GalR3 antagonists in HEK293 cells, primary screen, cell-based, fluorescence readout. inhibition, % at 3 µM. hit rate 0.44% among 360,000. AID 651719, 2012. HEK293 GalR3-CNG cAMP membrane potential fluorescence; galR3 body fused to GalR1 C-terminus. Galanin receptor type 3 (Homo sapiens), O60755;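 active = inhibition above the screen-wide average plus 3 SD, cut at about 13% in these data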;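 note: forskolin and galanin both at EC90 stimulate the cells; cAMP rise reported by CNG channel membrane potential dye signal; 0% = forskolin plus galanin with DMSO and 100% = forskolin alone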
Target sequence (O60755 1-299 limits assumed): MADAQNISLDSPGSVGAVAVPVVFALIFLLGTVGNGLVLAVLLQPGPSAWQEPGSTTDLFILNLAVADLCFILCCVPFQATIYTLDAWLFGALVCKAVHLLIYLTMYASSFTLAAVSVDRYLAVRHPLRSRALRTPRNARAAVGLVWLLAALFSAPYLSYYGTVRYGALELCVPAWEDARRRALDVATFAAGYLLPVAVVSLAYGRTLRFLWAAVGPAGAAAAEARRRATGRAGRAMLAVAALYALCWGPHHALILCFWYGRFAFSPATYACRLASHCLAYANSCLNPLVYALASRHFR
MC4R ag barr = MC4R agonists recruiting beta-arrestin, primary screen, cell-based, luminescence, agonist arm of biased-ligand search; AID 540308, 2011; U2OS MC4R beta-arrestin complementation; percent of melanotan II response, DMSO zero; activation, % at 8.9 µM; Melanocortin receptor 4 (Homo sapiens), P32245; hit rate 0.98% among 360,000;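 active = activation above a per-plate cutoff, the mean activation of sample wells on that plate plus 3 SD, cut at about 8% in these data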
Target sequence (P32245 whole entry, looked up): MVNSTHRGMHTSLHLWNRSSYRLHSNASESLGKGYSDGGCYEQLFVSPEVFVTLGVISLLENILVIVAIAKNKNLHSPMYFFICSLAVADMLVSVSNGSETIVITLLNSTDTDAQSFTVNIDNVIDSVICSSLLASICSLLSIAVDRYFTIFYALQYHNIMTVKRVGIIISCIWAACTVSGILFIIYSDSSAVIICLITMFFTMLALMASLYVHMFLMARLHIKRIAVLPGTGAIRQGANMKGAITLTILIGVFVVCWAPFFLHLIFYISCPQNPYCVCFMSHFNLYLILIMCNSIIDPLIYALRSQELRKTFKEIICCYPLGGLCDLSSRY
Efflux pump mplx = inhibitors of Candida efflux pumps in yeast, primary screen, S. cerevisiae, Nile Red, multiplex; S. cerevisiae Candida pump triplex; inhibition, % at 10 µM; hit rate 0.44% among 330,000; AID 485275, 2010;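 active = plate passing quality check with inhibition over a set limit, or well fluorescence over plate mean plus 4 SD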;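 note: Nile Red retained in pooled yeast measured as flow cytometry median fluorescence; 0% = buffer negative control and 100% = Enniatin B positive control; higher means more Nile Red kept so more efflux inhibition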
MC4R antag cAMP = MC4R antagonists of cAMP signaling, primary screen, cell-based, TR-FRET, antagonist arm of biased-ligand search. MC4R-expressing cells, MTII-stimulated cAMP, LANCE TR-FRET. AID 540295, 2011. Melanocortin receptor 4 (Homo sapiens), P32245. inhibition, % at 6.5 µM. hit rate 0.48% among 360,000;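 active = inhibition above its plate's cutoff, the mean of tested wells on that plate plus 3 SD, cut at about 29% in these data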;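 note: 0% = Melanotan II alone and 100% = Melanotan II plus saturating MCL0020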
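System: U2OS cells stably expressing human melanocortin 4 receptor (MC4R). Reagent: Melanotan II challenge after compound preincubation. Doses: 6.5 µM. Times: 30-min compound, 1-h challenge, 1-h detection, room temperature. Measured by: TR-FRET with Eu-cAMP and labeled anti-cAMP, 671 nm. Replicates: singlicate.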
Calb FLC = C. albicans growth inhibition with fluconazole, primary screen, CaCi-2 strain, Alamar Blue fluorescence; growth inhibition, % (concentration not given with the values); C. albicans CaCi-2 + fluconazole, 48 h; hit rate 0.57% among 300,000;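 active = growth inhibition above about 58% in most replicates, limit read from the data, passing the limit was not always enough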;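 note: all wells also contain fluconazole at 8 µg/ml as a sub-toxic cotreatment; 0% = median of DMSO wells and 100% = median of geldanamycin control wells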
MC4R barr conf = MC4R beta-arrestin agonists, retest, confirmation, cell-based, luminescence, U2OS. shares compounds with MC4R ag barr. U2OS MC4R beta-arrestin recruitment; scaled DMSO 0%, Melanotan II 100%. activation, % at 8.9 µM. hit rate 31% among 2,400;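 active = mean activation across replicates above the hit cutoff set in the earlier primary screen, cut at about 8% in these data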
MOR-DOR barr ag = agonists of MOR-DOR heterodimerization, counter-screen for MC4R biased agonist project, cell-based, luminescence; U2OS PathHunter beta-arrestin, beta-gal luminescence; percent of deltorphin B response, DMSO zero; activation, % at 9.2 µM; hit rate 5.8% among 2,400; shares compounds with MC4R ag barr;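 active = mean activation across replicates exceeds the hit threshold derived in the earlier primary screen, cut at about 18% in these data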;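 note: 100% = deltorphin B at 0.9 µM final and 0% = DMSO alone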
TAG conf = triacylglycerol accumulation inhibitors, retest, confirmation, cell-based, single concentration, Nile Red fluorescence, H9c2 | shares compounds with TAG inh | H9c2 lipid accumulation; cells loaded with 200 µM oleic acid | inhibition, % at 12.5 µM | hit rate 71% among 990;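 active = mean inhibition across replicates of 40% or more; inactive = mean inhibition below 40%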;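 note: plate controls were DMSO only wells for no effect and Triacsin C treated wells for full effect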
The depositor's hits bear a star; · = no result shown; ! = repeats disagree. Shown are actives, neighbours in structure and some others; about 2.9% of the full set was active somewhere.

SMILES	TAG inh	GalR3 antagonist	MC4R ag barr	Efflux pump mplx	MC4R antag cAMP	Calb FLC	MC4R barr conf	MOR-DOR barr ag	others
CCN1CCN(Cc2ccc(NC(=O)c3cc(NC(=O)c4cc5cccc(OC)c5o4)cc(OC)c3)cc2C(F)(F)F)CC1	60*!	-4	29*!	0	0	46	37*	7	TAG conf=68*
COc1cc(F)ccc1-c1csc(C(O)c2ccc(F)cc2)n1 (stereo not given)	-15	-7	14*	·	5	·	-1	8
C=CCN1C(=O)c2n[nH]c(C(C)C)c2C1c1ccc2c(c1)OCO2 (stereo not given)	·	-6	·	·	·	·	·	·
COC(=O)c1ccccc1NC(=O)c1nc(S(=O)(=O)Cc2ccccc2)ncc1Cl	·	1	-4	0	7	-4	·	·
O=C(/C=C/c1ccc(OCCCF)cc1)NCc1ccc(Cl)cc1	14	-6	15*	0	-1	3	2	4
COc1ccccc1NC(=O)Nc1nc(C(N)Cc2ccc(C(F)(F)F)cc2)cs1 (stereo not given)	79*	-6	21*	·	-2	·	11*	14	TAG conf=69*
O=C(/C=C/c1ccc(Cl)cc1)Nc1ccc(N2CCOCC2)cc1	4	-5	2	0	4	29	·	·
CCOc1ccc(Cn2c3ccc(OC)cc3c3nc4ccccc4nc32)cc1OC	·	2	28*	0	7	2	26*	4
CC(C)(C)c1ccc(/C=N/NC(=O)Cc2c[nH]c3ccccc23)cc1	58*	-5	10*	0	-1	3	5	11	TAG conf=42*
Nc1nonc1-c1nc2ccccc2n1Cc1ccc(Cl)cc1	·	-7	11*	0	-6	-12	-1	5
CC(=O)Nc1ccc(C(=O)OCc2ccc(F)cc2)cc1	12	3	-1	0	2	24	·	·
CC(=O)NC(c1ccccc1)c1nc(-c2cccnc2)cs1 (stereo not given)	-15	1	-2	·	5	·	·	·
O=C(Cc1cccs1)Nc1cccc(-c2nc3cc4ccccc4cc3[nH]2)c1	·	3	11*	0	19	23	14*	6
COc1ccc(OCc2nn3c(-c4ccco4)nnc3s2)cc1	-4	0	-2	0	-4	3	·	·
COc1cc(Cn2c(-c3nonc3N)nc3ccccc32)ccc1C	66*	-8	10*	0	-25	-3	-4	4	TAG conf=62*
N#Cc1ccccc1NC(=O)C1CCCO1 (stereo not given)	5	-3	0	·	-2	·	·	·
Cn1cc(CN2CCN(c3ncccn3)CC2)c(-c2cccc(Cl)c2)n1	-17	-7	2	0	-4	46	·	·
O=C(COC(=O)/C=C/c1ccc(Cl)cc1)Nc1ccc2c(c1)OCCO2	·	2	24*	0	-6	9	3	4
O=C(COc1ccc(Cl)cc1)Nc1ccc(CN2CCOCC2)cc1	-5	-5	0	1	0	·	·	·
COc1ccc(OCC(=O)Nc2ccc3oc(-c4ccncc4)nc3c2)cc1	·	-1	-1	0	-1	37	·	·
COc1cc(NC(=O)Nc2nc(C(N)Cc3ccc(C(F)(F)F)cc3)cs2)cc(OC)c1OC (stereo not given)	87*	-2	20*	·	10	·	21*	11	TAG conf=99*
CCOC(=O)c1cc(-c2ccccc2)sc1NC(=O)COC(=O)c1cccc(S(N)(=O)=O)c1	78*	-1	16*	0	-13	-2	19*	22*	TAG conf=68*
Cc1cc(C)c2sc(N(CCCN(C)C)C(=O)COc3ccc(Cl)cc3)nc2c1	30	-6	11*	0	1	-10	25*	18
O=C(Cc1cccs1)Nc1nnc(SCc2cccc3ccccc23)s1	·	1	12*	0	3	0	3	3
FC(F)(F)c1cc(Cc2nc3ccccc3n2C(CCc2ccccc2)c2nc3ccccc3[nH]2)cc(C(F)(F)F)c1 (stereo not given)	·	-5	·	·	·	·	·	·
SMILES	TAG inh	GalR3 antagonist	MC4R ag barr	Efflux pump mplx	MC4R antag cAMP	Calb FLC	MC4R barr conf	MOR-DOR barr ag	others
CCc1ccc(C2CC(c3ccc(F)cc3)Nc3nc(N)nn32)cc1 (stereo not given)	·	-1	25*	0	4	10	17*	1
Cc1cc(NC(=O)CCS(=O)(=O)c2nc(-c3ccccc3)cc(C(F)(F)F)n2)no1	25	6	-4	0	25	·	·	·
Cc1cccc(S(=O)(=O)NC(=O)C2(C)CCN2C(=O)Cc2cccs2)c1 (stereo not given)	0	-4	0	·	8	·	·	·
O=S(=O)(c1cccnc1)N1CCn2cccc2C1c1ccccc1F (stereo not given)	-26	1	-3	0	7	0	·	·
COc1ccc(-c2sc3ccc(N4CCOCC4)cc3c2C#CC(C)(C)O)cc1	64*	-2	23*	0	18	·	8	2	TAG conf=53*
O=C(NC(=S)Nc1ccc(NC(=O)c2cccs2)cc1)c1cc2ccccc2o1	·	-2	26*	0	-4	-7	9.6*	10
O=C(CC(=O)Nc1cc(Cl)ccc1Cl)Nc1cc(Cl)ccc1Cl	·	-7	15*	0	9	-10	4	5
